According to paper PMC6339461 (Bioorganic & medicinal chemistry letters, 2018):
“Also recorded” adds a separate entry of the source.

How the values were obtained:
[1] = solubility in DMSO and buffer; type: physicochemical; conditions: in both DMSO and buffer; compared with hit 7a
[2] = parallel artificial membrane permeability assay; type: in vitro ADME; conditions: for permeability, result in words: PAMPA
HepG2 = experiment: cytotoxicity in HepG2 cells; type: cell-based; conditions: concentrations up to 100 μM
HeLa = experiment: cytotoxicity in HeLa cells; type: cell-based; conditions: concentrations up to 100 μM
TDP2 = target: T1, TDP2 (Danio rerio, UniProt Q5XJA0); experiment: fluorescence-based biochemical assay measuring the catalytic activity of TDP2
T1 sequence (Q5XJA0 121-369): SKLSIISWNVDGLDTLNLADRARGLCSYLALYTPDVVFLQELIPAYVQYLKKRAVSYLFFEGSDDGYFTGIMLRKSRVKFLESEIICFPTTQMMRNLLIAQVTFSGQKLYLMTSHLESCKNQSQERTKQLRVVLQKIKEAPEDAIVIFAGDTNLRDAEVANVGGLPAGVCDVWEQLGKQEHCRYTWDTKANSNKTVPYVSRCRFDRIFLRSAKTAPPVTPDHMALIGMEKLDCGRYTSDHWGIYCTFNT
Summary of the method: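 TDP2 catalytic activity measured with a fluorescence read-out. IC50 values are the mean of three independent experiments, each run in triplicate.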

SMILES | permeability, result in words [2] | cytotoxicity in HepG2, result in words (HepG2) | cytotoxicity in HeLa, result in words (HeLa) | also measured
O=C(Nc1nc2cc(-c3ccccc3)ccn2n1)c1cccc([N+](=O)[O-])c1 [Compound 17a] |  |  |  | solubility profile, result in words [1]: better solubility profile
O=C(Nc1nc2cc(-c3ccccc3)ccn2n1)c1cccc(Cl)c1 [Compound 17e] | borderline Pe value; also recorded: good cellular permeability | no cytotoxicity | no cytotoxicity | Pe value, times higher than that of 1 ([2]; relative to 1): about 10 times; permeability in PAMPA, fold higher than the hit compound ([2]; relative to hit compound): 6 fold
O=C(Nc1nc2cc(-c3ccccc3)ccn2n1)c1ccc(F)cc1Cl [Compound 17o] |  |  |  | TDP2 inhibition, result in words (TDP2): further reduced activity
O=C(Nc1nc2cc(-c3cccnc3)ccn2n1)c1cccc(Cl)c1 [Compound 17z] | good cellular permeability; also recorded: excellent cell permeability | no cytotoxicity | no cytotoxicity | fold increase in permeability versus 17e ([2]; relative to 17e): 7 fold
